# Test results from ChEMBL document CHEMBL3870308, “Repurposing of a drug scaffold: Identification of novel sila analogues of rimonabant as potent antitubercular agents” (Eur J Med Chem, 2016).
# What was measured:
# [1] = tested on: Mycobacterium tuberculosis; experiment: Antitubercular activity against Mycobacterium tuberculosis H37Rv assessed as growth inhibition by Alamar-Blue assay; format: functional
# [2] = Cytotoxicity against human A549 cells measured after 48 hrs by MTT assay; format: toxicity, cell-based
# Outline: (§1)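 Cells from ATCC grown in DMEM with 10% FBS at 37 °C in 5% CO2, harvested by trypsinization and seeded at 7500 cells per well. After 18 h, compound added at final 0.1, 1, 10 and 100 µM in triplicate. Plates incubated 48 h, then MTT for 60 min at 37 °C. Formazan dissolved in DMSO and read at 560 nm. Percent growth taken relative to control wells, with dose-response curves. Repeated three times, mean ± SD.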
# [3] = Selectivity index, ratio of IC50 for human HepG2 cells to MIC for Mycobacterium tuberculosis H37Rv; format: toxicity, cell-based; details: read-out: Ratio IC50
# [4] = Cytotoxicity against mouse RAW cells assessed as reduction in cell viability at =>3 uM measured after 48 hrs by MTT assay; format: toxicity; details: read-out: INH
# [5] = Selectivity index, ratio of IC50 for human A549 cells to MIC for Mycobacterium tuberculosis H37Rv; format: toxicity, cell-based; details: read-out: Ratio IC50
# [6] = tested on: Mycobacterium tuberculosis; experiment: Antimycobacterial activity against Mycobacterium tuberculosis by broth microdilution assay; format: functional
# [7] = Protein binding human plasma at 150 uM measured after 30 mins by equilibrium dialysis method; format: ADME, cell-free; details: read-out: PPB (converted)
# Outline: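 Plasma spiked with 5 µL of 150 µM compound per 745 µL. Sampled at 0 h, then incubated 30 min at 37 °C. Rapid equilibrium dialysis of plasma against KH2PO4 buffer pH 7.4 for 4 h at 37 °C with shaking. Both chambers matrix-matched and precipitated with methanol containing tolbutamide internal standard. Analysed by LC-MS/MS.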
# [8] = Cytotoxicity against human HepG2 cells measured after 48 hrs by MTT assay; format: toxicity, cell-based; outline: as §1
# [9] = Cytotoxicity against human THP1 cells assessed as reduction in cell viability at =>3 uM measured after 48 hrs by MTT assay; format: toxicity, cell-based, THP-1; details: read-out: INH
# [10] = Metabolic stability in human plasma at 50 uM measured after 60 mins by LC-MS/MS analysis; format: ADME, cell-free; details: read-out: Stability
# Outline: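 Working solution at 50 µM in acetonitrile:water (1:1), from a 10 mM DMSO stock. 2 µL added to 98 µL of plasma and incubated 60 min at 37 °C. Quenched with methanol containing internal standard, centrifuged, and supernatant analysed by LC-MS/MS.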
# [11] = Metabolic stability in human liver microsomes at 1 or 50 uM measured after 30 to 60 mins in presence of cofactor by LC-MS/MS analysis; format: ADME
# Outline: (§2)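 Stock 10 mM in DMSO, diluted to a 50 µM working solution in acetonitrile:water (1:1). 2 µL of this added to 98 µL of buffer, microsomes and cofactor. Incubated at 37 °C for 15, 30, 45 and 60 min. Stopped with methanol containing internal standard, vortexed and centrifuged. Supernatant analysed by LC-MS/MS.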
# [12] = Solubility of the compound at pH 7.4 by HPLC method; format: physicochemical; details: buffer
# Outline: (§3)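 Compound diluted to a 5 mM DMSO working solution from a 10 mM stock. 5 µL added to 495 µL of buffer at the stated pH. Vortexed 5 min and centrifuged. Supernatant quantified by HPLC.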
# [13] = Metabolic stability in mouse liver microsomes at 1 or 50 uM measured after 30 to 60 mins in presence of cofactor by LC-MS/MS analysis; format: ADME; outline: as §2
# [14] = Solubility of the compound at pH 1.2 by HPLC method; format: physicochemical; details: buffer; outline: as §3
# [15] = Solubility of the compound at pH 10.2 by HPLC method; format: physicochemical; details: buffer; outline: as §3
# [16] = Solubility of the compound at pH 4.5 by HPLC method; format: physicochemical; details: buffer; outline: as §3
# [17] = Solubility of the compound at pH 2.2 by HPLC method; format: physicochemical; details: buffer; outline: as §3
SMILES,MIC [1] [µg/mL],IC50 at 48 h [2] [µM],selectivity ratio [3],cytotoxicity at 48 h [4] [%],selectivity ratio [5],MIC [6] [µg/mL],"fraction unbound at 0.5 h, 150 µM [7]",IC50 at 48 h [8] [µM],cytotoxicity at 48 h [9] [%],"remaining at 1 h, 50 µM [10] [%]",Stability [11] [%],solubility [12] [µM],Stability [13] [%],solubility [14] [µM],solubility [15] [µM],solubility [16] [µM],solubility [17] [µM]
Cc1c(CN2CCN(C)CC2)cc(-c2ccc(Cl)cc2)n1-c1ccc(Cl)cc1,0.7,91.5,44.4,40 to 60,57.2,0.7 to 1.5,0.0077,71,40 to 60,100,,,,,,,
C[Si]1(C)CCN(NCc2cc(-c3ccc(Cl)cc3)n(-c3ccc(Cl)cc3)n2)CC1,0.39,73.2,99.8,40 to 60,84.2,,0.0069,86.8,40 to 60,100,93.1,39.8,100,43.1,38,44.3,43.2
CN(C)CCCNC(=O)c1cc(-c2ccc(Cl)cc2)n(-c2ccc(Cl)cc2)n1,25,,,,,,,,,,,,,,,,
Cc1c(CN2CCN(C)CC2)nn(-c2ccc(Cl)cc2Cl)c1-c1ccc(Cl)cc1,12.5,80.3,3.1,,2.9,,,85,,,,,,,,,
Cc1c(CN2CC[Si](C)(C)CC2)nn(-c2ccc(Cl)cc2Cl)c1-c1ccc(Cl)cc1,1.17,54.2,30.5,40 to 60,31.9,,0.0005,51.9,40 to 60,99.2,18.5,1.05,9.2,41,10.9,34.2,40.6
Cc1c(C(=O)N2CCNCC2)nn(-c2ccc(Cl)cc2Cl)c1-c1ccc(Cl)cc1,25,,,,,,,,,,,,,,,,
C[Si]1(C)CCN(Cc2nn(-c3ccc(Cl)cc3Cl)c(-c3ccc(Cl)cc3)c2CO)CC1,6.25,61.9,2.41,,4.92,,0.0004,30.4,,88.1,2.1,5.31,3.7,44,2.39,41.6,42.5
Cc1c(C(=O)NCCCN(C)C)nn(-c2ccc(Cl)cc2Cl)c1-c1ccc(Cl)cc1,25,,,,,,,,,,,,,,,,
Clc1ccc(-c2cc(CN3CCCCC3)nn2-c2ccc(Cl)cc2)cc1,1.56,,,,,,0.0011,,,91.7,60.1,11.4,26,45,1.49,43.6,44.6
O=C1CCN(Cc2cc(-c3ccc(Cl)cc3)n(-c3ccc(Cl)cc3)n2)CC1,25,,,,,,,,,,,,,,,,
Cc1c(CNCc2ccccc2)nn(-c2ccc(Cl)cc2Cl)c1-c1ccc(Cl)cc1,6.25,55.8,4.2,,4.1,,,57.4,,,,,,,,,
